Data set [1] has as its target Free fatty acid receptor 1 (Homo sapiens) (UniProt O14842). Description: Agonist activity at FFA1 receptor up to 30 uM. It is filed as functional.
For data set [2], the system named is Mus musculus. Briefly: Reduction in plasma free fatty acid level in overnight fasted wild type C57BL/6 mouse at 3 mg/kg, ip after 15 mins. The data set is classed as functional, organism-based. Also on record: dose 3 mg/kg. Put shortly: (§1)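 Male-unspecified C57BL6 mice, wild type or FFA2 knockout, fasted overnight. Given compound or vehicle (10% dimethyl acetamide, 10% ethanol, 30% propylene glycol, 50% saline) ip at 10 ml/kg. Tail blood sampled before and 15 minutes after injection. Plasma FFA measured by enzymatic kit. Ten animals per group; t test.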

The target of data set [3] is T1, Free fatty acid receptor 2 (Homo sapiens, UniProt O15552).
T1 sequence (O15552 whole entry): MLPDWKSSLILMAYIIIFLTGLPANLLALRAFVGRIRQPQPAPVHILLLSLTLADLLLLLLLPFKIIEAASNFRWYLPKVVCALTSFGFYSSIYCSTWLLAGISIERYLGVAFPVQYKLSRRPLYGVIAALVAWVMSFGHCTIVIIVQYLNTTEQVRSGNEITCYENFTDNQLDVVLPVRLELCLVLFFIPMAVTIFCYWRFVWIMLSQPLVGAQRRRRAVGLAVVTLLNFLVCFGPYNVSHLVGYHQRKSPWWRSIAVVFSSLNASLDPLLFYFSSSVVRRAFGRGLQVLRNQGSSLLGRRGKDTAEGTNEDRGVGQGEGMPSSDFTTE
Description: Agonist activity at human FFA2 receptor expressed in CHO cells assessed as inhibition of forskolin-induced cAMP production. It is filed as functional, cell-based. Put shortly: (§2)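 Suspended cells, 10,000 per well, in Hank's balanced salt solution with 25 mM HEPES and 0.01% (w/v) BSA. Stimulated with forskolin (5 μM final) plus serially diluted test ligands, room temperature for 30 min. Antibody and lysis reagents then added, followed by overnight dark incubation with detection solution. Luminescence read (RLU). Efficacy expressed relative to acetate. Means of four experiments.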
On the technique in general: Changes in cAMP serve as a functional read-out for many G protein-coupled receptors.

The next data set concerns Rattus norvegicus. Description: Clearance in Sprague-Dawley rat at 0.5 mg/kg, iv. The conditions noted are these: in vivo. Set-up: dose 0.5 mg/kg, route intravenous. It is filed as ADME, organism-based. Put shortly: (§3)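 Male Sprague-Dawley rats dosed 0.5 mg/kg iv.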
Data set [4] concerns the target T2, Free fatty acid receptor 2 (Mus musculus) (UniProt Q8VCK6).
T2 sequence (whole entry): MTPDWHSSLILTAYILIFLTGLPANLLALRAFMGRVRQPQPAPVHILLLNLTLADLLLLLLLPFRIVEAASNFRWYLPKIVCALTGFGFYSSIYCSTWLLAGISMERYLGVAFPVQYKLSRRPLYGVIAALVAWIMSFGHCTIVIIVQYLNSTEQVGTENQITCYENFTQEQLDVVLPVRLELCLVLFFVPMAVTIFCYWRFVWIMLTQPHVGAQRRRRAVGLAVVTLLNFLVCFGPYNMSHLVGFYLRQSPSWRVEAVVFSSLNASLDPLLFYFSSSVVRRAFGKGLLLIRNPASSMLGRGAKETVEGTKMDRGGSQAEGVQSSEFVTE
Briefly: Agonist activity at mouse FFA2 receptor expressed in CHO cells assessed as inhibition of forskolin-induced cAMP production. The data set is classed as functional, cell-based. The procedure, abridged: as §2

Data set [5] deals with C-C chemokine receptor type 2 (Homo sapiens) (UniProt P41597). Description: Agonist activity at CCR2 up to 30 uM. The data set is classed as functional.
Data set [6] has as its target T3, C-C chemokine receptor type 7 (Homo sapiens) (UniProt P32248).
T3 sequence (whole entry): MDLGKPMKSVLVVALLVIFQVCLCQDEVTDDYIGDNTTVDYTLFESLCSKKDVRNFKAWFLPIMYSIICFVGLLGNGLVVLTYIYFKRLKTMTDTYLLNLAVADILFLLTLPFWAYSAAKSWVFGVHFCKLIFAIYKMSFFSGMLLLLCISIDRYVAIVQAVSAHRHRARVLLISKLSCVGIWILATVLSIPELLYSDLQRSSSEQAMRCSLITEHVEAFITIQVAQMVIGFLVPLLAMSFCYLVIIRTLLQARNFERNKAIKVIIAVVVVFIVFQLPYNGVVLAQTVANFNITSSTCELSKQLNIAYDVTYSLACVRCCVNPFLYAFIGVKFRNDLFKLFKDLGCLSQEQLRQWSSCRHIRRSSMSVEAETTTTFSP
Briefly: Agonist activity at CCR7 up to 30 uM. It is filed as functional.

The test system of a further data set is 3T3-L1. Briefly: Inhibition of lipolysis in mouse 3T3L1 cells. It is filed as functional, cell-based. Put shortly:
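Lipolysis measured in 3T3L1 adipocytes across a concentration range of test compound. Sensitivity to pertussis toxin treatment also examined. Means of three experiments.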

Data set [7] has as its target C-X-C chemokine receptor type 4 (Homo sapiens) (UniProt P61073). Description: Agonist activity at CXCR4 up to 30 uM. The data set is classed as functional.
The target in data set [8] is T4, Endothelin receptor type B (Homo sapiens) (UniProt P24530).
T4 sequence (whole entry): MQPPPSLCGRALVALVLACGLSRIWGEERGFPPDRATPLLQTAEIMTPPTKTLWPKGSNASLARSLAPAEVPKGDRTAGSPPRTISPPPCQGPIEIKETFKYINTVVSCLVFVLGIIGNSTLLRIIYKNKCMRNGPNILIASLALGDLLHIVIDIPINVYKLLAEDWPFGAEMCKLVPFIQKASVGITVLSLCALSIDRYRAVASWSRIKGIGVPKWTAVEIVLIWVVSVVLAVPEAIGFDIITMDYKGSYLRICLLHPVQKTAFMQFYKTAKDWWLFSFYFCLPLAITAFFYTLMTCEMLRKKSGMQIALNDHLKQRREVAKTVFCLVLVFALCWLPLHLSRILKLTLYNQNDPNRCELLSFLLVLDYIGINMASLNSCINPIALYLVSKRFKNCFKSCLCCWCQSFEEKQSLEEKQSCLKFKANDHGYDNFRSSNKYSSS
Briefly: Agonist activity at ETBR up to 30 uM. The data set is classed as functional.

The subject of data set [9] is Mus musculus. Description: Reduction in plasma free fatty acid level in overnight fasted wild type C57BL/6 mouse at 20 mg/kg, ip after 15 mins. The data set is classed as functional, organism-based. Set-up: dose 20 mg/kg. The procedure, abridged: as §1
The nature of data set [10]: Tmax in mouse at 5 mg/kg, po. Set-up: dose 5 mg/kg, route oral. The conditions noted are these: in vivo. It is filed as ADME, organism-based.
Data set [11] can be described thus: Mean residence time in mouse at 5 mg/kg, po. Set-up: dose 5 mg/kg, route oral. It is filed as ADME, organism-based. Conditions: in vivo.
Data set [12] has as its target Growth hormone secretagogue receptor type 1 (Homo sapiens) (UniProt Q92847). Description: Agonist activity at GHSR up to 30 uM. It is filed as functional.
The nature of data set [13]: Mean residence time in Sprague-Dawley rat at 0.5 mg/kg, iv. The data set is classed as ADME, organism-based. Set-up: dose 0.5 mg/kg, route intravenous. The conditions noted are these: in vivo. Put shortly: as §3
For data set [14], the target named is T5, C-X-C chemokine receptor type 3 (Homo sapiens) (UniProt P49682).
T5 sequence (whole entry): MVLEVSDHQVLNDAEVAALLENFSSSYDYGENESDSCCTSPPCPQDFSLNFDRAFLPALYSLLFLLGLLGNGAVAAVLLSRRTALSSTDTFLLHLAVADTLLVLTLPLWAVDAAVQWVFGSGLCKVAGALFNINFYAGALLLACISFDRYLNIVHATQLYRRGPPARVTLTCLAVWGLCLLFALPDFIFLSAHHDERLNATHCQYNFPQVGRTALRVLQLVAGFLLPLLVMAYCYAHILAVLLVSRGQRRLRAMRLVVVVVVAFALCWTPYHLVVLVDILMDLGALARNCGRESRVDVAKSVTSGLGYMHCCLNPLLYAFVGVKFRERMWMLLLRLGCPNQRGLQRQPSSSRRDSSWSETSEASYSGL
Description: Agonist activity at CXCR3 up to 30 uM. The data set is classed as functional.

Data set [15] can be described thus: Cmax in mouse at 5 mg/kg, po. The data set is classed as ADME, organism-based. Also on record: dose 5 mg/kg, route oral. The conditions noted are these: in vivo.

The source made the active and inactive calls. The rule behind the calls is not given here.

C-X-C chemokine receptor type 4 (Homo sapiens), sequence (P61073 whole entry): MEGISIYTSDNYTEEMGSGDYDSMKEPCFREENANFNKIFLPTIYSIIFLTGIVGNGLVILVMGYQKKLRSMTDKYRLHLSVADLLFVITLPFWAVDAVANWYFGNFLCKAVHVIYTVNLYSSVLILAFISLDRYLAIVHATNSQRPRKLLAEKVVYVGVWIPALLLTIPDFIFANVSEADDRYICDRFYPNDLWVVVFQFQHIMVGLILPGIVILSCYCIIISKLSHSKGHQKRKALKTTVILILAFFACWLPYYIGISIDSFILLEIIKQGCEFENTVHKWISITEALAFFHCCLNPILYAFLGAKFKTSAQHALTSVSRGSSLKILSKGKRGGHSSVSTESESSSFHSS
Free fatty acid receptor 1 (Homo sapiens), sequence (O14842 whole entry): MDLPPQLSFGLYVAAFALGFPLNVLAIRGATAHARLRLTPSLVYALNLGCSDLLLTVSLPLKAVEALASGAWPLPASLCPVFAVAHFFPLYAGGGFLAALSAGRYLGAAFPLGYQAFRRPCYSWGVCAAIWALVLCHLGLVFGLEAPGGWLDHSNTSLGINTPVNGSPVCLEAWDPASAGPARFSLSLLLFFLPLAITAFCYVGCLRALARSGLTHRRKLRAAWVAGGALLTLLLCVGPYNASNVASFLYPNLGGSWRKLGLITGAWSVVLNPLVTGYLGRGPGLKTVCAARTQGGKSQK
Growth hormone secretagogue receptor type 1 (Homo sapiens), sequence (Q92847 whole entry): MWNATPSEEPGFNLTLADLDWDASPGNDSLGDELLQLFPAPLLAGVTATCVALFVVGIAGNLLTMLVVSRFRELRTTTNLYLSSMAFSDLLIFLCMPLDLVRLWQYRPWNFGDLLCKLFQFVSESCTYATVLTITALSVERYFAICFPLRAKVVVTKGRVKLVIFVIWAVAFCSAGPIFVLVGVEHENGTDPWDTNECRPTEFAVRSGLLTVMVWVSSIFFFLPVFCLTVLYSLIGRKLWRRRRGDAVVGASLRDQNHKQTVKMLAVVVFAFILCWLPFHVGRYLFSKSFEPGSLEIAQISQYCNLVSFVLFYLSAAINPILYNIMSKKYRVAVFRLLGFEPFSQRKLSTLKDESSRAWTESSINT
C-C chemokine receptor type 2 (Homo sapiens), sequence (P41597 whole entry, looked up): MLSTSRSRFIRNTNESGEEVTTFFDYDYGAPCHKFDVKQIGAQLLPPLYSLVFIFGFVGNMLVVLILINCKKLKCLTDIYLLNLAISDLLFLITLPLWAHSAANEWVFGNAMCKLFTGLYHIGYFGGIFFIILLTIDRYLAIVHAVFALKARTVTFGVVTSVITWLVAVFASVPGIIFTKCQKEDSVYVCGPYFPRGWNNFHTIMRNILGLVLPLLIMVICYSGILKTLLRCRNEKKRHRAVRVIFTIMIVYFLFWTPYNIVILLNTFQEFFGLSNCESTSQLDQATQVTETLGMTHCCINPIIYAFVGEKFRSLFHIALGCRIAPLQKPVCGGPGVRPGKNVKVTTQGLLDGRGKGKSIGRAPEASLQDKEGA

Usually IC50 stands for the midpoint of a concentration-inhibition curve. The Tmax is the time at which the peak concentration occurs. One may read the MRT as the average time that molecules of a dose stay in the body. In general, Cmax refers to the maximum level reached in the sampled fluid or tissue. Turning to `CC(C)[C@H](C(=O)Nc1ncc(F)s1)c1ccc(Cl)cc1`, the outcome in data set [1], in [5], in data set [6], in data set [7], in [8] and in data set [12] was inactive. Also, the outcome in data set [14] was inactive. Also, the result in the data set with Mus musculus [2] and in the data set with Mus musculus [9] was Active. In [3], the IC50 was 500 nM. Further, in the data set on Rattus norvegicus, the CL is 43.3 mL/min/kg. Besides, the Activity in data set [4] worked out at 0.7 µM. Further, the inhibition entry in the data set with 3T3-L1 was “Dose-dependent effect”. Further, the Tmax in [10] worked out at 19.8 min. Further, the figures for the MRT in data set [11] and in data set [13] were 55.8 min and 228 min, respectively. The Cmax in data set [15] amounted to 83 ng/mL.

For the origin of these results see ChEMBL document CHEMBL1153229, “The first synthetic agonists of FFA2: Discovery and SAR of phenylacetamides as allosteric modulators” (Bioorg Med Chem Lett, 2010).
